This is a sample that favours compounds with a hit; in the whole collection about 1.2% have one here.
TPT1 inhibitor – Candida albicans TPT1 enzyme inhibitors, primary screen, biochemical, fluorescence polarization; inhibition, % at 5 µM; 0.81% of 300,000 active; recombinant caTPT1, FP RNA substrate dephosphorylation; AID 1962, 2009; tRNA 2'-phosphotransferase TPT1 (Candida albicans SC5314);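 active = inhibition above the mean of all tested compounds plus 3 SD, set per screening campaign, cut at about 24% in these data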;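 note: plate controls were DMSO alone for no effect and ferristatin control at 100 nM for full effect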
CSN inh – inhibitors of CSN-mediated cullin deneddylation, primary screen, biochemical, fluorescence polarization, uHTS | COP9 signalosome complex subunit 5 (Homo sapiens), Q92905 | Purified CSN, SCF-Nedd8-OG deneddylation | inhibition, % at 12.5 µM | 0.38% of 360,000 active;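 active = pattern-corrected inhibition above about 35%, with an unprinted fluorescence ratio check between 0.5 and 1.5, limit read from the data, passing the limit was not always enough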;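 note: 0% = enzyme with substrate and 100% = substrate without enzyme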
Target sequence (Q92905 whole entry, looked up, one chain of several): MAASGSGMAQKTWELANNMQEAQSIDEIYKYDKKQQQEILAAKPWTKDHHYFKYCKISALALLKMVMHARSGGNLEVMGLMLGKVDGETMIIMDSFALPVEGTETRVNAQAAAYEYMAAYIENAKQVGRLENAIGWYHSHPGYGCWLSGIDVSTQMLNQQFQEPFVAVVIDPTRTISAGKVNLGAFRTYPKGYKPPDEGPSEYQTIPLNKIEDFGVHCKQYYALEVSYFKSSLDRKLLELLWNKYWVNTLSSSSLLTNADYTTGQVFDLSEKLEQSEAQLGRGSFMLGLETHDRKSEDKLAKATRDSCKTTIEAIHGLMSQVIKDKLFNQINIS
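Test system: Human Csn5 produced in HEK293T cells | Compound: 12.5 µM single point | Times: 90 min, room temperature | Signal: Fluorescence polarization readout | Read-out basis: % inhibition of substrate cleavage by Csn5 | Controls: no-enzyme wells high, enzyme-with-substrate wells low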
Rtt109 HAT inh – inhibitors of C. albicans Rtt109/Vps75 HAT, primary screen, biochemical, ThioGlo CoA-SH fluorescence, plate reader; purified Rtt109/Vps75, 4 h; inhibition, % at 34.9 µM; 0.16% of 330,000 active; AID 540336, 2011;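 active = inhibition of at least 50% in every replicate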
Target sequence (Q5AAJ8 whole entry, looked up): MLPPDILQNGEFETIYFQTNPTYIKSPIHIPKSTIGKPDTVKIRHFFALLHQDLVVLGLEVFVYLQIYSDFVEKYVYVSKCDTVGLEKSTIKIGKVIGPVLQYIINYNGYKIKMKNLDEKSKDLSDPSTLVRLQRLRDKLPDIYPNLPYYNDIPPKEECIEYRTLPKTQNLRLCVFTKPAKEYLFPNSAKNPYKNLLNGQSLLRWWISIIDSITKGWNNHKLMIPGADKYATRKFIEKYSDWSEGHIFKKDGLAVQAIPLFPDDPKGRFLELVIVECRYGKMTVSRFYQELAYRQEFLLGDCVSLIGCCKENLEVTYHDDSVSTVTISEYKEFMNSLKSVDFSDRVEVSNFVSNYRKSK
HNF4A DNA FP – change in binding of human HNF4A to DNA, primary screen, biochemical, fluorescence polarization, FITC-DNA; 0.3% of 360,000 active; activity change, % at 10 µM; 1 h; Hepatocyte nuclear factor 4-alpha (Homo sapiens), P41235; in the data active = activity change above about 30%, passing the limit was not always enough
TPT1 inh confirm – Candida albicans TPT1 inhibitors, confirmation, biochemical, fluorescence polarization, triplicate; shares compounds with TPT1 inhibitor; recombinant caTPT1, RNase T1 coupled; inhibition, % at 5 µM; 74% of 2,400 active; AID 2149, 2009;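 active = inhibition above the primary screen limit, the mean inhibition of all tested compounds plus 3 SD, cut at about 25% in these data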
RNase T1 counter – RNase T1 inhibitors, counter-screen for TPT1 inhibitor project, biochemical, fluorescence polarization. shares compounds with TPT1 inhibitor. RNase T1 cleavage, 1536-well. inhibition, % at 5 µM. 83% of 2,400 active. AID 2153, 2009;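 active = inhibition above the solvent-only control well mean plus 3 SD, limit set per screening run, cut at about 23% in these data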;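 note: plate controls were DMSO wells with enzyme for no effect and wells without RNase T1 for full effect; inhibitors block cleavage so intact labeled substrate keeps polarization high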
An asterisk follows results filed as active.

Results for O=c1cc(C(F)(F)F)nc(-n2[nH]c3c(c2=O)CCCC3)[nH]1 ?
TPT1 inhibitor: 33.3*; CSN inh: 3.4; Rtt109 HAT inh: 3.9; HNF4A DNA FP: 4.0; TPT1 inh confirm: 15.6; RNase T1 counter: 28.2*

How did CCOC(=O)c1ccc(NC(=O)Nc2nncs2)cc1 do in these assays?
CSN inh: -3.5; HNF4A DNA FP: -0.4

How did COc1cccc(N=C2NC(=O)/C(=C/c3cc([N+](=O)[O-])ccc3O)S2)c1 do in these assays?
TPT1 inhibitor: 51.1*; CSN inh: 113.0; Rtt109 HAT inh: -0.3; HNF4A DNA FP: 75.5*; TPT1 inh confirm: 64.2*; RNase T1 counter: 69.6*

Results for O=C1NC(=Nc2ccccc2Cl)S/C1=C\c1cc([N+](=O)[O-])ccc1O ?
TPT1 inhibitor: 87.8*; CSN inh: 107.6; Rtt109 HAT inh: -8.0; HNF4A DNA FP: 75.8*; TPT1 inh confirm: 98.6*; RNase T1 counter: 98.8*

Results for CN1/C(=C/C=C(/C#N)C(N)=O)C(C)(C)c2ccccc21 ?
TPT1 inhibitor: 86.9*; CSN inh: 18.2; Rtt109 HAT inh: 0.1; HNF4A DNA FP: 36.4*; TPT1 inh confirm: 68.1*; RNase T1 counter: 82.2*

How did Cn1cccc1CC(=O)N/N=C/c1cccc2ccccc12 do in these assays?
TPT1 inhibitor: 32.6*; CSN inh: 1.1; HNF4A DNA FP: -2.4; TPT1 inh confirm: 19.5; RNase T1 counter: 29.8*

Results for O=C(NCc1ccccn1)[C@@H]1CCCN1C(=O)[C@@H]1CCCN1C(=O)c1c(F)cccc1F ?
CSN inh: 0.1; HNF4A DNA FP: 2.1

Results for COc1ccc2ccccc2c1/C=N/N1C(=O)CSC1=S ?
TPT1 inhibitor: 27.1*; CSN inh: 2.5; Rtt109 HAT inh: 0.0; HNF4A DNA FP: -119.2; TPT1 inh confirm: 8.6; RNase T1 counter: 12.3

How did COc1ccc2[nH]c(=O)c(C(c3nnnn3C(C)(C)C)N(Cc3ccco3)CC3CCCO3)cc2c1 (centres undefined) do in these assays?
TPT1 inhibitor: -3.5; CSN inh: 1.9; Rtt109 HAT inh: -6.3; HNF4A DNA FP: -0.4

How did Cc1cc(SCC(=O)O)nc2ccccc12 do in these assays?
TPT1 inhibitor: 1.6; CSN inh: -3.4; Rtt109 HAT inh: 3.2; HNF4A DNA FP: -0.9

What do the screens show for `O=C(c1nc2ccccn2c1CN1CCCC(O)C1)N1CCN(C2CCCCC2)CC1` (centres undefined)?
TPT1 inhibitor: -5.7; CSN inh: 4.5; Rtt109 HAT inh: 15.7; HNF4A DNA FP: -6.1

What do the screens show for `N#Cc1ccccc1OCC(=O)NNC(=O)CCNC(=O)c1ccccc1`?
CSN inh: -1.8; Rtt109 HAT inh: 2.1; HNF4A DNA FP: 1.6

Results for CCOC(=O)C1=C(C)N=c2s/c(=C/c3ccco3)c(=O)n2C1c1cccc(OC)c1 (centres undefined) ?
TPT1 inhibitor: 31.2*; TPT1 inh confirm: 25.3*; RNase T1 counter: 34.9*

What do the screens show for `N#CC1=CN(Cc2ccccc2)C=C(/C=N/Nc2ccccc2)C1`?
TPT1 inhibitor: 25.5*; CSN inh: 14.8; Rtt109 HAT inh: -0.5; HNF4A DNA FP: 10.8; TPT1 inh confirm: 14.3; RNase T1 counter: 24.6*

How did Cc1cc2nc(C(C)(C)C)cc(N)n2n1 do in these assays?
TPT1 inhibitor: -0.1; CSN inh: -2.2; Rtt109 HAT inh: 0.2; HNF4A DNA FP: -1.8

Results for CCOc1ccc(N2C(=O)C3Sc4[nH]c(=O)sc4C(/C=C/c4ccccc4)C3C2=O)cc1 (centres undefined) ?
TPT1 inhibitor: 50.9*; CSN inh: 16.1; Rtt109 HAT inh: 1.0; HNF4A DNA FP: 34.3; TPT1 inh confirm: 34.2*; RNase T1 counter: 40.5*

Results for Cc1ccc(N=Nc2[nH]c3ccccc3c2O)cc1 ?
TPT1 inhibitor: 24.3*; CSN inh: 8.3; Rtt109 HAT inh: 0.2; HNF4A DNA FP: 7.1; TPT1 inh confirm: -7.5; RNase T1 counter: 2.8

Results for CCc1ccc(C(=O)COC(=O)c2cc([N+](=O)[O-])ccc2N2CCOCC2)cc1 ?
TPT1 inhibitor: -1.2; CSN inh: -1.1; Rtt109 HAT inh: -12.2; HNF4A DNA FP: -1.7

What do the screens show for `Oc1ccc2ccccc2c1-c1sc(Nc2ccccc2)n[n+]1-c1ccc(F)cc1`?
TPT1 inhibitor: 29.2*; CSN inh: -72.2; Rtt109 HAT inh: -2.7; HNF4A DNA FP: -67.6; TPT1 inh confirm: -11.9; RNase T1 counter: 2.5

What do the screens show for `CCOC(=O)C1=C(C)N=c2s/c(=C\c3cccc(OCC(=O)O)c3)c(=O)n2C1c1ccccc1` (centres undefined)?
CSN inh: 2.8; Rtt109 HAT inh: -4.2; HNF4A DNA FP: -0.4

How did c1coc(CNc2c3c(nc4ccccc24)CCC3)c1 do in these assays?
TPT1 inhibitor: 25.5*; CSN inh: 8.2; Rtt109 HAT inh: 6.2; HNF4A DNA FP: -13.0; TPT1 inh confirm: 24.4*; RNase T1 counter: 34.7*

What do the screens show for `Cc1ccc(C2C(C#N)=C(N)Oc3cc(N)ccc32)cc1` (centres undefined)?
TPT1 inhibitor: 6.2; CSN inh: -1.4; Rtt109 HAT inh: -3.2; HNF4A DNA FP: 3.4

How did CCN1CCS/C1=C/C=C/C1=[N+](CC)CCS1 do in these assays?
TPT1 inhibitor: 24.7*; CSN inh: -15.1; Rtt109 HAT inh: 15.5; HNF4A DNA FP: 14.7; TPT1 inh confirm: 25.4*; RNase T1 counter: 32.8*

How did O=C1/C(=C/c2ccncc2)SC(=S)N1C1CCCCC1 do in these assays?
TPT1 inhibitor: 0.4; CSN inh: 4.6; Rtt109 HAT inh: -0.5; HNF4A DNA FP: 0.2

Results for CCOC(=O)C1(Cc2cccc(F)c2)CCN(Cc2nc(CC)[nH]c2C)CC1 ?
TPT1 inhibitor: 87.2*; CSN inh: 30.1; Rtt109 HAT inh: 1.6; HNF4A DNA FP: 75.4*; TPT1 inh confirm: 102.1*; RNase T1 counter: 107.2*

Results for NC(=O)NC(=O)CC1S/C(=N/N=C2\CSC(=O)N2)NC1=O (centres undefined) ?
TPT1 inhibitor: 1.0; CSN inh: 1.7; Rtt109 HAT inh: -22.8; HNF4A DNA FP: 1.2

What do the screens show for `COc1ccc(-n2c(NC(=O)c3ccco3)c(C#N)c3nc4ccccc4nc32)cc1`?
TPT1 inhibitor: 35.7*; CSN inh: 38.2*; Rtt109 HAT inh: -35.6; HNF4A DNA FP: 32.5; TPT1 inh confirm: 44.8*; RNase T1 counter: 55.5*

How did CC1O[C@@H](O[C@H](C)CC[C@@H](C)O[C@H]2OC(C)[C@@H](O)C[C@H]2O)C(O)C[C@H]1O (some centres undefined) do in these assays?
TPT1 inhibitor: 1.9; CSN inh: 2.8; Rtt109 HAT inh: -6.0; HNF4A DNA FP: 2.1

How did CN1/C(=C\C=C(/C#N)C(=O)Nc2ccccc2F)C(C)(C)c2ccccc21 do in these assays?
TPT1 inhibitor: 123.1*; CSN inh: 123.2; Rtt109 HAT inh: 4.0; HNF4A DNA FP: 101.6; TPT1 inh confirm: 94.6*; RNase T1 counter: 92.9*
